Data as given in ChEMBL document CHEMBL3407418, “Fragment-based drug discovery of 2-thiazolidinones as BRD4 inhibitors: 2. Structure-based optimization” (J Med Chem, 2015).
Active and inactive are the calls of the source. The rule behind the calls is not given here.

Key:
[1] = target: T1, Bromodomain-containing protein 4 (Homo sapiens, UniProt O60885); test: Inhibition of BRD4 in human HT-29 cells assessed as reduction in c-Myc protein expression at 5 and 10 uM after 24 hrs by Western blotting method; type: cell-based
Procedure, shortened: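 HT-29 cells seeded overnight, then treated 24 h; lysed in 1×SDS buffer (50 mmol/L Tris-HCl pH 6.8, 100 mmol/L DTT, 2% SDS, 10% glycerol), boiled 10 min. c-Myc immunoblotted with GAPDH loading control, peroxidase secondary antibodies, ECL detection. Repeated three times.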

[2] = target: T2, Cytochrome P450 1A2 (Homo sapiens, UniProt P05177); test: Time dependent inhibition of CYP1A2 in human liver microsomes at 10 uM using phenacetin substrate preincubated for 5 mins before NADPH addition and measured after 20 mins post NADPH addition; type: ADME
T2 sequence (P05177 whole entry): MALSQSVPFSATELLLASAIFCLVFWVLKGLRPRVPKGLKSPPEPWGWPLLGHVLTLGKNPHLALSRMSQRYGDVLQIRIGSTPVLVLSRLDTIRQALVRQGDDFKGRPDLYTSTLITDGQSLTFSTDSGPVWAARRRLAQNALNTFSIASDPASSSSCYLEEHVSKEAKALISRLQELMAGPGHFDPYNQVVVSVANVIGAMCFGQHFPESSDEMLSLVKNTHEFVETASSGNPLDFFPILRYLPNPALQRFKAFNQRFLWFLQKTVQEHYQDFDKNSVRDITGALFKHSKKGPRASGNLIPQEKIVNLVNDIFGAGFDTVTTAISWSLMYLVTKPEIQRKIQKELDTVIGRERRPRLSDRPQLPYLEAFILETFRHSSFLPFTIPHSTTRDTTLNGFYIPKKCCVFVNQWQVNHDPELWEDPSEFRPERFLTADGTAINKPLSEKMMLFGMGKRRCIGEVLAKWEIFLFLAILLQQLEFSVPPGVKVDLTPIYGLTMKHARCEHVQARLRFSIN

[3] = target: T1, Bromodomain-containing protein 4; test: Inhibition of BRD4 in human HT-29 cells assessed as reduction in c-myc mRNA expression at 0.3125 uM after 24 hrs by RT-qPCR method; type: cell-based
Procedure, shortened: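 HT-29 cells seeded overnight and exposed to compounds for 24 h; total RNA isolated, reverse-transcribed, and analysed by RT-qPCR with c-myc primers. Relative c-myc mRNA normalised to β-actin and expressed versus untreated control.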

[4] = target: Cytochrome P450 2D6 (Homo sapiens, UniProt P10635); test: Inhibition of CYP2D6 in human liver microsomes at 10 uM using dextromethorphan substrate preincubated for 5 mins before NADPH addition and measured after 20 mins post NADPH addition; type: ADME; settings: microsomes, 20 min, 10 µM
Procedure, shortened: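 Human liver microsomes 0.2 mg/mL, 1 mmol NADPH, 100 mmol phosphate pH 7.4, probe cocktail (10 μM midazolam, 100 μM testosterone, 10 μM dextromethorphan, 20 μM diclofenac, 100 μM phenacetin, 100 μM mephenytoin), test compound 10 μM or PBS; organic solvent <1%. 5 min preincubation at 37 °C, NADPH-generating system start, 20 min reaction; inhibition from metabolite formation relative to PBS.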

Cytochrome P450 2D6, sequence (P10635 whole entry): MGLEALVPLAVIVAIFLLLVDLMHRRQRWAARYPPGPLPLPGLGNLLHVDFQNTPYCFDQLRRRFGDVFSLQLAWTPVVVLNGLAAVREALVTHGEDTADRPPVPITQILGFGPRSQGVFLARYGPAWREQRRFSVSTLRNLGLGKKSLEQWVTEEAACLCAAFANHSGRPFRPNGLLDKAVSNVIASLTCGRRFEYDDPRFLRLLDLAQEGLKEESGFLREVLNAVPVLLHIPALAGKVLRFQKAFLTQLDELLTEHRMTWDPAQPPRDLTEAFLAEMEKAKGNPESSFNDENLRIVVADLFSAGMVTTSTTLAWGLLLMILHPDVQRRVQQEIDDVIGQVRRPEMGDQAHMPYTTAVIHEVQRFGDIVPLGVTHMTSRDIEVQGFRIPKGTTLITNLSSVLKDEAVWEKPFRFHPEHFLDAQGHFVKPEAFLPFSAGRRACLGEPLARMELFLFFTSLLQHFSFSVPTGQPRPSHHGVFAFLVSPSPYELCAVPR

Structure (SMILES)	inhibition [1]	TDI [2]	inhibition [3]	inhibition (INH) [4]
O=C(Nc1cc(-c2csc(=O)[nH]2)cc(S(=O)(=O)NC2CCCC2)c1)C1CC1	Active	Not Active	–	–
Cc1c(N)cc(-c2csc(=O)[nH]2)cc1S(=O)(=O)NC1CCCC1	Active	Not Active	Active	–
Cc1c(Br)cc(-c2csc(=O)[nH]2)cc1S(=O)(=O)NC1CCCC1	Active	–	–	–
COc1ccc(-c2csc(=O)[nH]2)cc1S(=O)(=O)NC1CCCC1	–	–	–	Not Active
